The values that follow come from ChEMBL document CHEMBL1139423, “Stress-driven discovery of metabolites from the phytopathogenic fungus Leptosphaeria maculans: structure and activity of leptomaculins A-E” (2008).

The test system of assay [1] is Brassica napus. The assay is described as follows: Stress inducing elicitor activity in Brassica napus cv. Wester assessed as induction of phytoalexins production. It counts as functional, organism-based. The method in brief: (§1)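 Test solutions applied to leaves of whole plants. Plants were grown in a growth chamber at 24 ± 2 °C on a 16 h light / 8 h dark cycle. Treated plants were incubated in a growth cabinet. Control leaves received MeOH/H2O (1:1). Elicitation was scored by HPLC-DAD of leaf extracts as phytoalexins absent from control plants. Assays were run in triplicate, at least twice.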

Assay [2] concerns Brassica juncea. The experiment in a line: Stress inducing elicitor activity in Brassica juncea cv. Cutlass assessed as induction of phytoalexins production. It counts as functional, organism-based. The method, boiled down:
as §1

Assay [3] has as its system Brassica napus. The assay is described as follows: Stress inducing elicitor activity in Brassica napus cv. Wester. It is filed as functional, organism-based. The method in brief:
as §1

Assay [4] relates to Brassica juncea. The experiment in a line: Stress inducing elicitor activity in Brassica juncea cv. Cutlass. It counts as functional, organism-based. The method, boiled down: as §1
The subject of assay [5] is Brassica napus. The assay is described as follows: Induction necrosis on leaves of Brassica napus cv. Wester at 0.5 mM. It is filed as functional, organism-based.
Assay [6] concerns Brassica juncea. The experiment in a line: Induction necrosis on leaves of Brassica juncea cv. Cutlass at 0.5 mM. It is filed as functional, organism-based.
For assay [7], the system named is Brassica napus. The experiment in a line: Stress inducing elicitor activity in Brassica napus cv. Wester assessed as increase in indolyl-3-acetonitrile levels relative to control. It counts as functional. The method in brief: (§2)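 Test solutions applied to leaves of whole plants (B. juncea cv. Cutlass, B. napus cv. Westar) grown in a growth chamber at 24 ± 2 °C with 16 h light / 8 h dark; plants then incubated in a growth cabinet. Leaf extracts analysed by HPLC-DAD for phytoalexins and indolyl stress metabolites against controls treated with MeOH/H2O (1:1). Run in triplicate, at least twice.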

The test system of assay [8] is Brassica napus. The experiment in a line: Stress inducing elicitor activity in Brassica napus cv. Wester assessed as increase in 1-methoxyindolyl-3-acetonitrile levels relative to control. It is filed as functional. The method, boiled down:
as §2

In assay [9] the test system is Brassica juncea. The experiment in a line: Stress inducing elicitor activity in Brassica juncea cv. Cutlass as induction of spirobrassinin production at 1 mM. It is filed as functional, organism-based. The method in brief:
as §1

In assay [10] the test system is Brassica juncea. The experiment in a line: Stress inducing elicitor activity in Brassica juncea cv. Cutlass assessed as increase in indolyl-3-acetonitrile levels relative to control. It is filed as functional. The method in brief:
as §2

Assay [11] deals with Brassica napus. The experiment in a line: Stress inducing elicitor activity in Brassica napus cv. Wester assessed as induction of spirobrassinin production at 1 mM. It counts as functional, organism-based. The method in brief: as §2
Assay [12] deals with Brassica juncea. The assay is described as follows: Stress inducing elicitor activity in Brassica juncea cv. Cutlass assessed as increase in 1-methoxyindolyl-3-acetonitrile levels relative to control. It is filed as functional. The method in brief: as §2
Assay [13] deals with Brassica juncea. The experiment in a line: Stress inducing elicitor activity in Brassica juncea cv. Cutlass assessed as induction of brassilexin production at 0.5 mM. It counts as functional, organism-based. The method, boiled down: as §2
Assay [14] deals with Brassica juncea. The experiment in a line: Stress inducing elicitor activity in Brassica juncea cv. Cutlass assessed as induction of brassilexin production at 1 mM. It counts as functional, organism-based. The method in brief:
as §2

For assay [15], the system named is Brassica juncea. The experiment in a line: Stress inducing elicitor activity in Brassica juncea cv. Cutlass assessed as induction of rutalexin production at 0.5 mM. It counts as functional, organism-based. The method, boiled down: as §2
The subject of assay [16] is Brassica juncea. The assay is described as follows: Stress inducing elicitor activity in Brassica juncea cv. Cutlass assessed as induction of rutalexin production at 1 mM. It is filed as functional, organism-based. The method, boiled down:
as §2

The test system of assay [17] is Brassica juncea. The assay is described as follows: Stress inducing elicitor activity in Brassica juncea cv. Cutlass assessed as induction of spirobrassinin production at 0.5 mM. It is filed as functional, organism-based. The method, boiled down:
as §2

The subject of assay [18] is Brassica juncea. The assay is described as follows: Stress inducing elicitor activity in Brassica juncea cv. Cutlass assessed as induction of cyclobrassinin production at 0.5 mM. It is filed as functional, organism-based. The method in brief: as §2
For assay [19], the system named is Brassica napus. The experiment in a line: Stress inducing elicitor activity in Brassica napus cv. Wester assessed as induction of spirobrassinin production at 0.5 mM. It counts as functional, organism-based. The method in brief: as §2
The test system of assay [20] is Brassica juncea. The experiment in a line: Stress inducing elicitor activity in Brassica juncea cv. Cutlass assessed as induction of spirobrassinin production at 1 mM. It counts as functional, organism-based. The method in brief: as §2
The test system of assay [21] is Brassica juncea. The assay is described as follows: Stress inducing elicitor activity in Brassica juncea cv. Cutlass assessed as induction of cyclobrassinin production at 1 mM. It is filed as functional, organism-based. The method, boiled down: as §2

SMILES strings stand for the structures. Active and inactive are the calls of the source. The rule behind the calls is not given here.

Consider `C/C=C1/NC(=O)[C@H](C(C)C)NC(=O)[C@@H](CC(C)C)NC(=O)[C@H](CC(C)C)OC(=O)[C@H](Cc2ccccc2)OC1=O`, for which the outcome with Brassica napus [1] and in the assay with Brassica juncea [2] was inactive.

In the case of `CC(=O)O[C@H]1[C@]2(O)C[C@]34SSSS[C@](CO)(C(=O)N3[C@@H]2C[C@]12O[C@H](C)C(C)(C)C2=O)N(C)C4=O`, the result in the assay on Brassica napus [3] and in the assay with Brassica juncea [4] was inactive.

With `CC(=O)O[C@H]1[C@]2(O)C[C@]34SSS[C@](CO)(C(=O)N3[C@@H]2C[C@]12O[C@H](C)C(C)(C)C2=O)N(C)C4=O`, the outcome in the assay on Brassica napus [3] and in the assay with Brassica juncea [4] was inactive.

As to `CC(=O)O[C@H]1[C@]2(O)C[C@]34S[C@](CO)(C(=O)N3[C@@H]2C[C@]12O[C@H](C)C(C)(C)C2=O)N(C)C4=O`, the outcome in the assay with Brassica napus [3] and with Brassica juncea [4] was inactive. In addition, the result with Brassica napus [5] and in the assay with Brassica juncea [6] was Active.

Regarding `CC(C)=CCOc1ccc(C[C@@H]2NC(=O)[C@H](CO)NC2=O)cc1`, the outcome with Brassica napus [1] and with Brassica juncea [2] was inactive.

For `C[C@H]1O[C@]2(C[C@H]3N4C(=O)[C@@]5(CO)SS[C@]4(C[C@@]3(O)[C@@H]2O)C(=O)N5C)C(=O)C1(C)C` [DEACETYLSIRODESMIN PL], the “fold change (FC)” value in the assay on Brassica napus [7], in the assay on Brassica napus [8], in the assay on Brassica juncea [10] and with Brassica juncea [12] was 8 throughout. In addition, the result with Brassica napus [5], in the assay on Brassica juncea [9], in the assay with Brassica juncea [6] and with Brassica napus [11] was Active.

Consider `CC(=O)O[C@H]1[C@]2(O)C[C@]34SS[C@](CO)(C(=O)N3[C@@H]2C[C@]12O[C@H](C)C(C)(C)C2=O)N(C)C4=O` [SIRODESMIN PL], for which the “fold change (FC)” value in the assay on Brassica napus [7], in the assay with Brassica napus [8], in the assay with Brassica juncea [10] and in the assay with Brassica juncea [12] was 8 throughout. In addition, the result in the assay with Brassica juncea [13], with Brassica juncea [14], in the assay on Brassica juncea [15], in the assay with Brassica napus [5], with Brassica juncea [16] and in the assay on Brassica juncea [17] was Active. Moreover, the result in the assay on Brassica juncea [18], with Brassica napus [19], in the assay on Brassica juncea [6], with Brassica juncea [20], in the assay with Brassica juncea [21] and in the assay on Brassica napus [11] was Active.
